Laboratory results published in ChEMBL document CHEMBL1123042, “Ring-substituted 1,1,2,2-tetraalkylated 1,2-bis(hydroxyphenyl)ethanes. 4. Synthesis, estrogen receptor binding affinity, and evaluation of antiestrogenic and mammary tumor inhibiting activity of symmetrically disubstituted 1,1,2,2-tetramethyl-1,2-bis(hydroxyphenyl)ethanes” (1985).
Several values for one entry are separate records, joined by “and”; a condition that tells them apart may be missing. Equal values may be shown once.

Assays:
[1] = target: Estrogen receptor (Bos taurus) (UniProt Q9XSB5+P49884); assay: Relative binding affinity for calf uterine estrogen receptor compared to [3H]estradiol; type: protein assay
Method in brief: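 Competition binding with calf uterine cytosol and [3H]estradiol, incubated 16 h at 4 °C and stopped with dextran-coated charcoal. Supernatant radioactivity counted after centrifugation. Six competitor concentrations spanned 50% displacement on a semilog plot. RBA = (molar E2 concentration / competitor concentration each giving 50% reduction of bound [3H]E2) × 100.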

[2] = target: T1, Estrogen receptor (Mus musculus) (UniProt O08537+P19785); assay: Anti-uterotrophic effect in mice at 500 ug; type: functional
Method in brief: (§1)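 Immature NMRI mice, 20 days old (14.5 ± 1.2 g), randomly grouped 10 per group. Given daily subcutaneous test compound in 0.1 mL olive oil for 3 days, together with estrone to stimulate uterine growth. Uteri taken 24 h after last injection, fixed in Bouin's solution, washed, dried and weighed. Read-out is inhibition of estrone-stimulated uterine growth.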

[3] = target: T1, Estrogen receptor (Mus musculus); assay: Anti-uterotrophic effect in mice at 0 ug; type: functional; method in brief: as §1
[4] = target: T1, Estrogen receptor (Mus musculus); assay: Anti-uterotrophic effect in mice at 50 ug; type: functional; method in brief: as §1
[5] = target: T1, Estrogen receptor (Mus musculus); assay: Uterotrophic effect in mice at 10 ug; type: functional, tissue-based; conditions: Uterus
Method in brief: (§2)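 Immature female NMRI mice, 20 days old (14.5 ± 1.2 g), 10 per randomized group. Received test compound subcutaneously in 0.1 mL olive oil daily for 3 days. Uteri removed 24 h after final dose, Bouin-fixed, washed, dried and weighed to measure stimulation of uterine growth.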

[6] = target: T1, Estrogen receptor (Mus musculus); assay: Uterotrophic effect in mice at 1000 ug; type: functional, tissue-based; conditions: Uterus; method in brief: as §2
[7] = target: T1, Estrogen receptor (Mus musculus); assay: Uterotrophic effect in mice at 100 ug; type: functional, tissue-based; conditions: Uterus; method in brief: as §2
[8] = target: T1, Estrogen receptor (Mus musculus); assay: Percent inhibition of estrone stimulated uterine growth in mice at 500 […]; type: functional; method in brief: as §1
[9] = target: T1, Estrogen receptor (Mus musculus); assay: Percent inhibition of estrone stimulated uterine growth in mice at 50 […]; type: functional; method in brief: as §1
[10] = target: T1, Estrogen receptor (Mus musculus); assay: Uterotrophic effect in mice at 1 ug; type: functional, tissue-based; conditions: Uterus; method in brief: as §2
[11] = target: T1, Estrogen receptor (Mus musculus); assay: Uterotrophic effect in mice at 0 ug; type: functional, tissue-based; conditions: Uterus; method in brief: as §2
[12] = target: T1, Estrogen receptor (Mus musculus); assay: Percent inhibition of estrone stimulated uterine growth in mice at 5 […]; type: functional; method in brief: as §1
[13] = target: T1, Estrogen receptor (Mus musculus); assay: Anti-uterotrophic effect in mice at 5 ug; type: functional; method in brief: as §1
[14] = system: Rattus norvegicus; assay: Percent change in tumor area in DMBA-induced carcinoma in rats after 28 day therapy at 5 mg/kg; type: functional
[15] = system: Rattus norvegicus; assay: Percent remission in DMBA-Induced Mammary Carcinoma in rats at 2 mg/kg/day; type: functional
[16] = system: Rattus norvegicus; assay: Percent reduction in tumor size (<50%) in DMBA-induced mammary carcinoma in rats at 5 mg/kg/day; type: functional
[17] = system: Rattus norvegicus; assay: Percent increase in tumor size (>150%) in DMBA-induced mammary carcinoma in rats at 2 mg/kg/day; type: functional
[18] = system: Rattus norvegicus; assay: Percent change in body weight in DMBA-induced mammary carcinoma in rats after 7 day therapy at 2 mg/kg/day; type: functional
[19] = system: Rattus norvegicus; assay: Percent unchanged tumor size (51-150%) in DMBA-induced mammary carcinoma in rats at 2 mg/kg/day; type: functional
[20] = system: Rattus norvegicus; assay: Percent change in body weight in DMBA-induced mammary carcinoma in rats after 7 day therapy at 5 mg/kg/day; type: functional
[21] = system: Rattus norvegicus; assay: Percent change in tumor area in DMBA-induced carcinoma in rats after 28 day therapy at 2 mg/kg; type: functional
[22] = system: Rattus norvegicus; assay: Percent unchanged tumor size (51-150%) in DMBA-induced mammary carcinoma in rats at 5 mg/kg/day; type: functional
[23] = system: Rattus norvegicus; assay: Percent remission in DMBA-Induced Mammary Carcinoma in rats at 5 mg/kg/day; type: functional
[24] = system: Rattus norvegicus; assay: Percent reduction in tumor size (<50%) in DMBA-induced mammary carcinoma in rats at 2 mg/kg/day; type: functional
[25] = system: Rattus norvegicus; assay: Percent increase in tumor size (>150%) in DMBA-induced mammary carcinoma in rats at 5 mg/kg/day; type: functional
[26] = target: T1, Estrogen receptor (Mus musculus); assay: Uterotrophic effect in mice at 80 ug; type: functional, tissue-based; conditions: Uterus; method in brief: as §2
[27] = target: T1, Estrogen receptor (Mus musculus); assay: Uterotrophic effect in mice at 24 ug; type: functional, tissue-based; conditions: Uterus; method in brief: as §2
[28] = target: T1, Estrogen receptor (Mus musculus); assay: Uterotrophic effect in mice at 8 ug; type: functional, tissue-based; conditions: Uterus; method in brief: as §2
[29] = target: T1, Estrogen receptor (Mus musculus); assay: Uterotrophic effect in mice at 250 ug; type: functional, tissue-based; conditions: Uterus; method in brief: as §2
[30] = target: T1, Estrogen receptor (Mus musculus); assay: Anti-uterotrophic effect in mice at 10 ug; type: functional; method in brief: as §1
[31] = target: T1, Estrogen receptor (Mus musculus); assay: Anti-uterotrophic effect in mice at 100 ug; type: functional; method in brief: as §1
[32] = target: T1, Estrogen receptor (Mus musculus); assay: Anti-uterotrophic effect in mice at 0.1 ug; type: functional; method in brief: as §1
[33] = target: T1, Estrogen receptor (Mus musculus); assay: Percent inhibition of estrone stimulated uterine growth in mice at 1000 […]; type: functional; method in brief: as §1
[34] = target: T1, Estrogen receptor (Mus musculus); assay: Anti-uterotrophic effect in mice at 1000 ug; type: functional; method in brief: as §1
[35] = system: Rattus norvegicus; assay: ercent reduction in tumor size (<50%) in DMBA-induced mammary carcinoma in rats at 5 mg/kg/day; type: functional
[36] = target: T1, Estrogen receptor (Mus musculus); assay: Percent inhibition of estrone stimulated uterine growth in mice at 100 […]; type: functional; method in brief: as §1
[37] = target: T1, Estrogen receptor (Mus musculus); assay: Percent inhibition of estrone stimulated uterine growth in mice at 10 […]; type: functional; method in brief: as §1
[38] = target: T1, Estrogen receptor (Mus musculus); assay: Anti-uterotrophic effect in mice at 1 ug; type: functional; method in brief: as §1
[39] = target: T1, Estrogen receptor (Mus musculus)
[40] = target: T1, Estrogen receptor (Mus musculus); conditions: Uterus

T1 sequence (O08537 whole entry, looked up): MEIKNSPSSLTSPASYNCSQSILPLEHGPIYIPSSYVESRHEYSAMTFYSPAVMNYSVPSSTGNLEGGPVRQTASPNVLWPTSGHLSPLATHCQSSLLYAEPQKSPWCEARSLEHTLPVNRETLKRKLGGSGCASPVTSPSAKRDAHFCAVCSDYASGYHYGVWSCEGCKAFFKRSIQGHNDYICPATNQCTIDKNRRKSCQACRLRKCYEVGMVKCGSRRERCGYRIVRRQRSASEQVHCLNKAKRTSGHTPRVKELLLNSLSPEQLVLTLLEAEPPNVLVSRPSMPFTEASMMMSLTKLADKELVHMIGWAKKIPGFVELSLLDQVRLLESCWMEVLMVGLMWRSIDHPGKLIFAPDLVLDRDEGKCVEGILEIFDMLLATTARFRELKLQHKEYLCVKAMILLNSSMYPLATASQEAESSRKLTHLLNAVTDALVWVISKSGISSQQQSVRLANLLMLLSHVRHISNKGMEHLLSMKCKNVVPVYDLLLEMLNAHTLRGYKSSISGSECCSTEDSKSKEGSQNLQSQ
T1 sequence (P19785 whole entry, looked up): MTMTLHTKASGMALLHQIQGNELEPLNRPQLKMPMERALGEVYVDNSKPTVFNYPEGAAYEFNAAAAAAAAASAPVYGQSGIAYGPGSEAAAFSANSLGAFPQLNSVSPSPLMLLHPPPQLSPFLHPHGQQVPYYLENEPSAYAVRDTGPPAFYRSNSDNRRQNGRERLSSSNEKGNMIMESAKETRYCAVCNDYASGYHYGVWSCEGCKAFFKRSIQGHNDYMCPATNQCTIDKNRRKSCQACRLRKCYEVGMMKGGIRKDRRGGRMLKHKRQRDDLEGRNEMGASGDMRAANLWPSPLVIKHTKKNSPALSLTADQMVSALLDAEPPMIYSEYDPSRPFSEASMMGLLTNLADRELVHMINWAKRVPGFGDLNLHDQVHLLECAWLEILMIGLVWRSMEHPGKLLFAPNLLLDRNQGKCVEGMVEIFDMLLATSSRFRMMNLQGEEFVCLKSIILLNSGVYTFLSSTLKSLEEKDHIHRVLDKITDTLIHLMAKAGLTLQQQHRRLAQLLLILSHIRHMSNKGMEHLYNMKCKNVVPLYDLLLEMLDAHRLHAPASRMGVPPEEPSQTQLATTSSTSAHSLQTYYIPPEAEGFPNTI

Structure (SMILES)	relative binding affinity (RBA) [1]	Effect [2]	Effect [3]	Effect [4]	Effect [5]	Effect [6]	Effect [7]	Effect [10]	Effect [11]	other results
CC(C)(c1cc(O)cc(Cl)c1)C(C)(C)c1cc(O)cc(Cl)c1	0.01									
CC(C)(c1cc(O)ccc1Cl)C(C)(C)c1cc(O)ccc1Cl	3.5	37.8	13.7	44.2 and 34.9	22.6	35.7	33	14.7	11.1	Inhibition (alpha = 0.01) [8]: 27%; Inhibition (alpha = 0.01) [9]: 36%; inhibition [12]: 7%
Cc1cc(O)ccc1C(C)(C)C(C)(C)c1ccc(O)cc1C	2.6	37.3	13.7	50	22.2	38	28	16.6	11.1	inhibition [8]: 22%; Effect [13]: 51.2
CC(C)(c1ccc(O)cc1Cl)C(C)(C)c1ccc(O)cc1Cl	3.4	35.2	13.7	38.9	51.5	35.2	32.7	35.8	13.7	inhibition [8]: 29%; inhibition [9]: 17%; Effect [13]: 48.4
COc1cc(O)ccc1C(C)(C)C(C)(C)c1ccc(O)cc1OC	0.45									
CC(C)(c1cc(O)ccc1F)C(C)(C)c1cc(O)ccc1F	4	32.5	13.7	37.2	16.6	35.6	22.6	15.4	9.7	Change of area [14]: 396%; Remission [15]: 0%; Change of size [16]: 4%; Change of size [17]: 77%; Change of weight [18]: 3.5%; Change of size [19]: 16%; Change of weight [20]: 2.9%; inhibition [8]: 43%; Change of area [21]: 441%; inhibition [9]: 29%; Change of size [22]: 7%; Remission [23]: 0%; Effect [13]: 48.6; Remission [24]: 7%; Change of size [25]: 89%
CC(C)(c1cccc(O)c1)C(C)(C)c1cccc(O)c1	3					13.4			9.2	Effect [26]: 15.4; Effect [27]: 15.7; Effect [28]: 9.8; Effect [29]: 14.6
CC(C)(c1ccc(O)cc1F)C(C)(C)c1ccc(O)cc1F	6.4		13.8		38.8	38.5	42.6	27	16.4	Change of area [14]: -47%; Effect [30]: 41; Remission [15]: 64%; Effect [31]: 35.9; Effect [32]: 47.7; inhibition [33]: 40%; Change of size [17]: 18%; Effect [34]: 34.2; Change of weight [18]: -3.1%; Change of size [19]: 14%; Change of weight [20]: -4%; Change of area [21]: 22%; Change of size [22]: 3%; Change of size [35]: 10%; inhibition [36]: 35%; inhibition [37]: 20%; Remission [23]: 74%; Change of size [24]: 4%; Change of size [25]: 13%; Effect [38]: 49.9
Cc1ccc(O)cc1C(C)(C)C(C)(C)c1cc(O)ccc1C	0.9									
C[C@]12CC[C@@H]3c4ccc(O)cc4CC[C@H]3[C@@H]1CCC2=O										uterine weight [39]: 47.8 mg/100 g; uterine weight [40]: 45.3 mg/100 g
COc1ccc(O)cc1C(C)(C)C(C)(C)c1cc(O)ccc1OC	< 0.01									
CC(C)(c1ccc(O)cc1)C(C)(C)c1ccc(O)cc1	3.6					14.3			9.2	Effect [26]: 15.8; Effect [27]: 15.7; Effect [28]: 10.6; Effect [29]: 13.3
